Assay results collected from several papers.
Protocols differ between the studies behind these lines.
Effect on: cell growth or viability

SMILES	cell line	test	setting	IC50
CC(=O)Nc1nc(C)c(-c2csc(Nc3ccccc3)n2)s1	MEF	MTT	72 h	21400 nM
Cn1nnc2c(C(N)=O)ncn2c1=O	IMR-32			81600 nM
CC1=C(O)C(=O)C=C2C1=CC=C1[C@@]2(C)CC[C@@]2(C)[C@@H]3C[C@](C)(C(=O)OCCCN4C(=O)C5C=CC=CC5C4=O)CC[C@]3(C)CC[C@]12C (some centres unmarked)	AGS	MTT	48 h	370 nM
C=CC(=O)Nc1cc(Nc2nccc(-c3cn(C)c4ccccc34)n2)c(OC)cc1N(C)CCN(C)C	PC-9	ATP luminescence	72 h	4.3 nM
COc1ccc(/C=C/C(=O)c2cc(Br)ccc(=O)c2O)cc1	MEF	MTT	72 h	6000 nM
COc1ccc(C2=N[C@@H](c3ccc(Cl)cc3)[C@@H](c3ccc(Cl)cc3)N2C(=O)N2CCNC(=O)C2)c(OC(C)C)c1	DU-4475	MTS	48 h	4000 nM
O=C1NC(=NCc2cccs2)S/C1=C\c1ccc2ncccc2c1	EKVX			> 10000 nM
CC1=C(O)C(=O)C=C2C1=CC=C1[C@@]2(C)CC[C@@]2(C)[C@@H]3C[C@](C)(C(=O)OCCCOc4ccccc4)CC[C@]3(C)CC[C@]12C	AGS	MTT	48 h	1360 nM
Cc1ncn2c(=O)n(C)nnc12	U-87 MG	resazurin	7 days	3000 nM
CC1=C(O)C(=O)C=C2C1=CC=C1[C@@]2(C)CC[C@@]2(C)[C@@H]3C[C@](C)(C(=O)OCCCCCCCO)CC[C@]3(C)CC[C@]12C	AGS	MTT	48 h	410 nM
CCN1C(=O)N(c2c(F)c(OC)cc(OC)c2F)Cc2cnc3[nH]c(CN4CCOCC4)cc3c21	JMSU-1	ATP luminescence	96 h	8.79 nM
CC1=C(O)C(=O)C=C2C1=CC=C1[C@@]2(C)CC[C@@]2(C)[C@@H]3C[C@](C)(C(=O)OCCCCO)CC[C@]3(C)CC[C@]12C	AGS	MTT	48 h	350 nM
CCc1ccc(N2NC(=O)/C(=C/c3ccc(-c4ccc(S(=O)(=O)Nc5nccs5)cc4)o3)C2=O)cc1	MEF	MTT	72 h	50000 nM
CCCCN(CCCC)C(=O)c1ncn2c(=O)n(C)nnc12	U-87 MG	resazurin	7 days	27000 nM
CC1=C(O)C(=O)C=C2C1=CC=C1[C@@]2(C)CC[C@@]2(C)[C@@H]3C[C@](C)(C(=O)OCCCBr)CC[C@]3(C)CC[C@]12C	AGS	MTT	48 h	360 nM
COc1cccc2c1C(=O)c1c(O)c3c(c(O)c1C2=O)C[C@@](O)(C(=O)CO)C[C@@H]3O[C@H]1C[C@H](N)[C@H](O)[C@H](C)O1	ChaGo-K-1	MTT	48 h	0.65 µg/mL
CC1=C(O)C(=O)C=C2C1=CC=C1[C@@]2(C)CC[C@@]2(C)[C@@H]3C[C@](C)(C(=O)OCCO)CC[C@]3(C)CC[C@]12C	AGS	MTT	48 h	470 nM
COc1cccc2c1C(=O)c1c(O)c3c(c(O)c1C2=O)C[C@@](O)(C(=O)CO)C[C@@H]3O[C@H]1C[C@H](N)[C@H](O)[C@H](C)O1	AGS	MTT	24 h	< 625 nM
CCN1CCN(c2ccc(Nc3cc(N(C)C(=O)Nc4c(Cl)c(OC)cc(OC)c4Cl)ncn3)cc2)CC1	JMSU-1	ATP luminescence	96 h	25.9 nM
COc1c(C)c(OC)c2c(c1C)OC(c1ccccc1)CC2=O (centres unmarked)	KKU-M213	SRB	72 h	> 50000 nM
